Assay results taken from ChEMBL document CHEMBL4177600, “Identification of novel PI3K inhibitors through a scaffold hopping strategy” (Bioorg Med Chem Lett, 2017).
≈ marks a conversion by molar mass, not a printed value.

What was measured:
[1] = Kinetic solubility of the compound in phosphate buffered saline at pH 7.4 at 1 to 2 mg measured after 24 hrs by HPLC analysis; format: physicochemical; conditions: read-out: Kinetic_solubility
How it was run: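 Solid compound (1–2 mg) in 1 mL PBS, pH 7.4, inverted in test tubes for 24 h. Samples centrifuged, supernatant analysed by HPLC with diode-array detection, with peak area compared to a standard of known concentration. LC-MS/MS used when UV signal was too low or the chromophore poor. Reported in µM.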

[2] = Oral bioavailability in BALB-C mouse at 8 mg/kg by LC-MS/MS analysis; format: ADME, organism-based; conditions: in vivo
How it was run: (§1)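 BALB-C mice dosed IV in 10% NMP/50% PEG300/40% saline or PO in 10% NMP/90% PEG300. Plasma sampled at 6 (IV) or 8 (PO) time points and quantified by LC/MS/MS. Parameters come from a bicompartmental model fit; values are means of 3 independent samples. Plasma levels were compared with AKT-P EC50 from U2OS cells converted to ng/ml.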

CYP2D6 = CYP2D6 (Homo sapiens, UniProt P10635); experiment: Inhibition of CYP2D6 (unknown origin) at 10 uM relative to control; format: ADME
How it was run: (§2)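 CYP1A2, 2C9, 2C19, 2D6 and 3A4 inhibition measured at 10 µM test compound in duplicate; percent inhibition reported.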

[3] = Volume of distribution in BALB-C mouse at 8 mg/kg, iv by LC-MS/MS analysis; format: ADME, organism-based; conditions: in vivo; how it was run: as §1
[4] = AUC (infinity) in BALB-C mouse at 8 mg/kg, po by LC-MS/MS analysis; format: ADME, organism-based; design: dose 8 mg/kg, route oral, time infinity; conditions: in vivo
How it was run: (§3)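 BALB-C mice dosed IV (10% NMP/50% PEG300/40% saline) or PO (10% NMP/90% PEG300). Plasma sampled at 6 (IV) or 8 (PO) time points; compound measured by LC/MS/MS. Parameters from bicompartmental model fit; each value is the mean of 3 independent samples.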

[5] = Stability in human liver microsomes assessed as parent compound remaining at 0.5 uM after 30 mins by LC-MS/MS analysis; format: ADME, microsome; conditions: read-out: Stability
How it was run: (§4)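 Single time-point stability assay: 0.5 µM compound, 0.5 mg/ml human or mouse liver microsomes in 0.1 M potassium phosphate pH 7.4, with NADPH-regenerating system, 30 min at 37 °C with shaking. Reaction quenched with acetonitrile/0.1% formic acid and centrifuged; supernatant analysed by LC-MS/MS. Reported as percent remaining; duplicates.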

[6] = molecular target: Serine/threonine-protein kinase mTOR (Homo sapiens, UniProt P42345); experiment: Inhibition of recombinant human GST-tagged mTOR catalytic domain (1360 to 2549 residues) expressed in baculovirus expression system by AlexaFluor647-labeled kinase tracer 314 based LanthaScreen assay
CYP2C9 = CYP2C9 (Homo sapiens, UniProt P11712); experiment: Inhibition of CYP2C9 (unknown origin) at 10 uM relative to control; format: ADME; how it was run: as §2
CYP2C19 = CYP2C19 (Homo sapiens, UniProt P33261); experiment: Inhibition of CYP2C19 (unknown origin) at 10 uM relative to control; format: ADME; how it was run: as §2
CYP1A2 = molecular target: T1, CYP1A2 (Homo sapiens, UniProt P05177); experiment: Inhibition of CYP1A2 (unknown origin) at 10 uM relative to control; format: ADME; how it was run: as §2
T1 sequence (P05177 whole entry): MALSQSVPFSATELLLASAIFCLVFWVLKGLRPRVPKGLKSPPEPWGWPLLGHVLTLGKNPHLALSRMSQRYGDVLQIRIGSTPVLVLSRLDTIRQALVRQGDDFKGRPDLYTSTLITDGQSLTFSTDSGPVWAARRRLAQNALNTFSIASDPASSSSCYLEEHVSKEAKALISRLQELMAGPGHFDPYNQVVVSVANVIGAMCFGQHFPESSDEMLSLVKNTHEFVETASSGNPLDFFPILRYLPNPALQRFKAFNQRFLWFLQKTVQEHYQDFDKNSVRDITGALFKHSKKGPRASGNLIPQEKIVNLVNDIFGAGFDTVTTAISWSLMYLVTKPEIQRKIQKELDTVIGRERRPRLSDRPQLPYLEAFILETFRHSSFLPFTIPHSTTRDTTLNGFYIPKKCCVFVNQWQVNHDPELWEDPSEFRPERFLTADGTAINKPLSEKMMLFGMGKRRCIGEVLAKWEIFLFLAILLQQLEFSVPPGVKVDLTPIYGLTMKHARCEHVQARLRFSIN

[7] = Clearance in BALB-C mouse at 8 mg/kg, iv by LC-MS/MS analysis; format: ADME, organism-based; conditions: in vivo
How it was run: (§5)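 Mice (BALB-C) given IV dose in 10% NMP/50% PEG300/40% saline; plasma sampled at 6 times, levels by LC/MS/MS.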

[8] = Stability in mouse liver microsomes assessed as parent compound remaining at 0.5 uM after 30 mins by LC-MS/MS analysis; format: ADME, microsome; conditions: read-out: Stability; how it was run: as §4
[9] = AUC (infinity) in BALB-C mouse at 8 mg/kg, iv by LC-MS/MS analysis; format: ADME, organism-based; design: dose 8 mg/kg, time infinity, route intravenous; conditions: in vivo; how it was run: as §3
CYP3A4 = CYP3A4 (Homo sapiens, UniProt P08684); experiment: Inhibition of CYP3A4 (unknown origin) at 10 uM relative to control; format: ADME; how it was run: as §2
Mus musculus [10] = experiment: Clearance in BALB-C mouse at 8 mg/kg, iv by LC-MS/MS analysis relative to hepatic blood flow; format: ADME, organism-based; conditions: in vivo
[11] = Half-life in BALB-C mouse at 8 mg/kg, po by LC-MS/MS analysis; format: ADME, organism-based; conditions: in vivo; how it was run: as §3
[12] = Cmax in BALB-C mouse at 8 mg/kg, po by LC-MS/MS analysis; format: ADME, organism-based; design: dose 8 mg/kg, route oral; conditions: in vivo; how it was run: as §3
[13] = Tmax in BALB-C mouse at 8 mg/kg, po by LC-MS/MS analysis; format: ADME, organism-based; conditions: in vivo; how it was run: as §1
[14] = Permeability of the compound at 300 uL after 5 hrs by PAMPA; format: ADME; conditions: read-out: permeability
How it was run: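 Pre-coated PAMPA plates with a tri-layer phospholipid membrane. Donor held compound in PBS at the highest concentration soluble in PBS; acceptor was PBS. Incubated 5 h at room temperature, with propranolol and sorafenib (10 µM) as high and low permeability controls. Donor and acceptor concentrations measured by LC-MS/MS; Pe (10^-6 cm/s) calculated from acceptor/equilibrium concentrations, 0.3 cm² area and well volumes.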

[15] = Half-life in BALB-C mouse at 8 mg/kg, iv by LC-MS/MS analysis; format: ADME, organism-based; conditions: in vivo; how it was run: as §3
[16] = Inhibition of PI3K in serum-stimulated human U2OS cells assessed as decrease in AKT1 phosphorylation at S473 by C-ELISA; format: cell-based
How it was run: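 U2OS osteosarcoma cells grown in 0.1% FBS, then serum-stimulated; endogenous phospho-Akt1 (Ser473) quantified by cell ELISA with chemiluminescent substrate. EC50 from sigmoid dose-response fit; two independent experiments in duplicate.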

[17] = molecular target: Phosphatidylinositol 4,5-bisphosphate 3-kinase catalytic subunit gamma isoform (Homo sapiens, UniProt P48736); experiment: Inhibition of recombinant full-length human N-terminal His6-tagged p110gamma expressed in baculovirus infected Sf21 insect cells using PIP2 as substrate by HTRF assay; conditions: read-out: Ki(app)
[18] = Half-life in BALB-C mouse at 10 mg/kg, po by LC-MS/MS analysis; format: ADME, organism-based; conditions: in vivo; how it was run: as §3
[19] = Half-life in BALB-C mouse at 5 mg/kg, iv by LC-MS/MS analysis; format: ADME, organism-based; conditions: in vivo; how it was run: as §3
PI3K p110 beta/p85 alpha = PI3K p110 beta/p85 alpha (Homo sapiens, UniProt P42338); experiment: Inhibition of p110beta/85alpha (unknown origin) using PIP2 as substrate by HTRF assay; format: protein-complex assay; conditions: read-out: Ki(app)
[20] = AUC (infinity) in BALB-C mouse at 5 mg/kg, iv by LC-MS/MS analysis; format: ADME, organism-based; design: dose 5 mg/kg, time infinity, route intravenous; conditions: in vivo; how it was run: as §3
Mus musculus [21] = experiment: Clearance in BALB-C mouse at 5 mg/kg, iv by LC-MS/MS analysis relative to hepatic blood flow; format: ADME, organism-based; conditions: in vivo
[22] = molecular target: PI3-kinase p110-alpha/p85-alpha (Homo sapiens, UniProt P42336); experiment: Inhibition of full-length human P110alpha (1 to 1068 residues)/N-terminal GST-fused p85alpha (1 to 724 residues) expressed in baculovirus expression system by ADP Hunter assay; conditions: read-out: Ki(app)
U2OS = experiment: Inhibition of AKT phosphorylation in human U2OS cells
[23] = Clearance in BALB-C mouse at 5 mg/kg, iv by LC-MS/MS analysis; format: ADME, organism-based; conditions: in vivo; how it was run: as §5
Mus musculus [24] = experiment: Time at which plasma concentration stays above cellular EC50 for inhibition of AKT phosphorylation in BALB-C mouse at 10 mg/kg, po measured up to 24 hrs by LC-MS/MS analysis; format: organism-based; conditions: in vivo; how it was run: as §1
[25] = molecular target: PI3-kinase p110-delta/p85-alpha (Homo sapiens, UniProt O00329); experiment: Inhibition of recombinant human full-length N-terminal His6-tagged p110delta/human full-length p85alpha expressed in baculovirus infected Sf21 insect cells using PIP2 as substrate by HTRF assay; conditions: read-out: Ki(app)
[26] = Tmax in BALB-C mouse at 10 mg/kg, po by LC-MS/MS analysis; format: ADME, organism-based; conditions: in vivo; how it was run: as §1
[27] = Oral bioavailability in BALB-C mouse at 10 mg/kg by LC-MS/MS analysis; format: ADME, organism-based; conditions: in vivo; how it was run: as §1
[28] = Cmax in BALB-C mouse at 10 mg/kg, po by LC-MS/MS analysis; format: ADME, organism-based; design: dose 10 mg/kg, route oral; conditions: in vivo; how it was run: as §3
[29] = Volume of distribution in BALB-C mouse at 5 mg/kg, iv by LC-MS/MS analysis; format: ADME, organism-based; conditions: in vivo; how it was run: as §1
[30] = AUC (infinity) in BALB-C mouse at 10 mg/kg, po by LC-MS/MS analysis; format: ADME, organism-based; design: dose 10 mg/kg, time infinity, route oral; conditions: in vivo; how it was run: as §3
[31] = molecular target: Voltage-gated inwardly rectifying potassium channel KCNH2 (Homo sapiens, UniProt Q12809); experiment: Inhibition of human ERG by Tracer Red dye based fluorescence polarization assay
How it was run: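 hERG binding measured with Predictor hERG kit per kit instructions, read by fluorescence polarization.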

Sequence of CYP2C19 (P33261 whole entry): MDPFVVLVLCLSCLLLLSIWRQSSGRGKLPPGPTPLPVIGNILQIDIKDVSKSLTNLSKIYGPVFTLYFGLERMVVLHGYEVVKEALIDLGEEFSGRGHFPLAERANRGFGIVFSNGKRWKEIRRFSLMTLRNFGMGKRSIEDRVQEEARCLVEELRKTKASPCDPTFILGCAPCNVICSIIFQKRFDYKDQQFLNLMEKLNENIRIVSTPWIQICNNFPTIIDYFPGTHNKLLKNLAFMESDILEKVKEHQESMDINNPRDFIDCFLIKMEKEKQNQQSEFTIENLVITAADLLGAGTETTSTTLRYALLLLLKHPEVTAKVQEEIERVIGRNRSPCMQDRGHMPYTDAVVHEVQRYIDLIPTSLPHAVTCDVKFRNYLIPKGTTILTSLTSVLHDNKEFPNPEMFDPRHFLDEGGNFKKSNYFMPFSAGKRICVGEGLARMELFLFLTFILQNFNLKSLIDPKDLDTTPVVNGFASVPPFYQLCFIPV
Sequence of CYP2D6 (P10635 whole entry): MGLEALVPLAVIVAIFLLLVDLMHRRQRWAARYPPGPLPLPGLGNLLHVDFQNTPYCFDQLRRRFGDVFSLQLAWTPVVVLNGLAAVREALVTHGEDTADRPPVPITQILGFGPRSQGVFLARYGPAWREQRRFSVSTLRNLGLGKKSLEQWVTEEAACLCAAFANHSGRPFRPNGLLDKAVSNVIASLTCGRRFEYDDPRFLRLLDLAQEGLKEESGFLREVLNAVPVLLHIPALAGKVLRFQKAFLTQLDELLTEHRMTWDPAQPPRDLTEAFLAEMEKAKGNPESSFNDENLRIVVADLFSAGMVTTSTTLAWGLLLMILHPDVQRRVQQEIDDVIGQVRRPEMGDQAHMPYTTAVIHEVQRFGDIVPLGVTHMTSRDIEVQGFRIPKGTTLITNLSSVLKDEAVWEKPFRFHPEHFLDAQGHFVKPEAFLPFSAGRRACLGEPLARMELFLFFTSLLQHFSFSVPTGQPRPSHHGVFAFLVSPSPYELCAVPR
Sequence of CYP3A4 (P08684 whole entry): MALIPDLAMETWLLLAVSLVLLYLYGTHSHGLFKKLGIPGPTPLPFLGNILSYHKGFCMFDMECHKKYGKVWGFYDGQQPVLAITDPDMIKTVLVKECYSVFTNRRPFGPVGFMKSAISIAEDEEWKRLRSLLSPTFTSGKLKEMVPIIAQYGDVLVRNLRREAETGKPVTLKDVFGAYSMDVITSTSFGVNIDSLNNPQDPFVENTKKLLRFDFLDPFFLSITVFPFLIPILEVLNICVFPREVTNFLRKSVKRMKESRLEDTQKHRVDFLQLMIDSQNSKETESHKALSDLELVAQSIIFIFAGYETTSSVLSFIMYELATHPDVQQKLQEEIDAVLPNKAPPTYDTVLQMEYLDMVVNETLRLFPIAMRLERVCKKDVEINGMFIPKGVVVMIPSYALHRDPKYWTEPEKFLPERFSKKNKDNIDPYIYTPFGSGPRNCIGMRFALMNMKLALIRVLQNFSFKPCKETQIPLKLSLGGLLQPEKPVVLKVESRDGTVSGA
Sequence of CYP2C9 (P11712 whole entry): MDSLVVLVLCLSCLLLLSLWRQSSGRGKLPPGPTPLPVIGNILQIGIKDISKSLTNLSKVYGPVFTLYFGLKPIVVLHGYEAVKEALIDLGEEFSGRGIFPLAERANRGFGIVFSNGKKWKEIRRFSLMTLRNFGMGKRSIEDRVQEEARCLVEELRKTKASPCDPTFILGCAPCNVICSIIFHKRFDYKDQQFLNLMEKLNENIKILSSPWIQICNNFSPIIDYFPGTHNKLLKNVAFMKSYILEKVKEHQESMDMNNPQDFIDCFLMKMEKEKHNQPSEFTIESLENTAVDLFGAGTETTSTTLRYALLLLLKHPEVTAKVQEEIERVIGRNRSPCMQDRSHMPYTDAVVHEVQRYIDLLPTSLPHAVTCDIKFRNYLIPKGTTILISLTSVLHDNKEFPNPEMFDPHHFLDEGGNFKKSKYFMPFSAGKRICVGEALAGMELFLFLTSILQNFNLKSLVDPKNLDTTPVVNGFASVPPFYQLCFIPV
Sequence of Phosphatidylinositol 4,5-bisphosphate 3-kinase catalytic subunit gamma isoform (P48736 whole entry, canonical isoform): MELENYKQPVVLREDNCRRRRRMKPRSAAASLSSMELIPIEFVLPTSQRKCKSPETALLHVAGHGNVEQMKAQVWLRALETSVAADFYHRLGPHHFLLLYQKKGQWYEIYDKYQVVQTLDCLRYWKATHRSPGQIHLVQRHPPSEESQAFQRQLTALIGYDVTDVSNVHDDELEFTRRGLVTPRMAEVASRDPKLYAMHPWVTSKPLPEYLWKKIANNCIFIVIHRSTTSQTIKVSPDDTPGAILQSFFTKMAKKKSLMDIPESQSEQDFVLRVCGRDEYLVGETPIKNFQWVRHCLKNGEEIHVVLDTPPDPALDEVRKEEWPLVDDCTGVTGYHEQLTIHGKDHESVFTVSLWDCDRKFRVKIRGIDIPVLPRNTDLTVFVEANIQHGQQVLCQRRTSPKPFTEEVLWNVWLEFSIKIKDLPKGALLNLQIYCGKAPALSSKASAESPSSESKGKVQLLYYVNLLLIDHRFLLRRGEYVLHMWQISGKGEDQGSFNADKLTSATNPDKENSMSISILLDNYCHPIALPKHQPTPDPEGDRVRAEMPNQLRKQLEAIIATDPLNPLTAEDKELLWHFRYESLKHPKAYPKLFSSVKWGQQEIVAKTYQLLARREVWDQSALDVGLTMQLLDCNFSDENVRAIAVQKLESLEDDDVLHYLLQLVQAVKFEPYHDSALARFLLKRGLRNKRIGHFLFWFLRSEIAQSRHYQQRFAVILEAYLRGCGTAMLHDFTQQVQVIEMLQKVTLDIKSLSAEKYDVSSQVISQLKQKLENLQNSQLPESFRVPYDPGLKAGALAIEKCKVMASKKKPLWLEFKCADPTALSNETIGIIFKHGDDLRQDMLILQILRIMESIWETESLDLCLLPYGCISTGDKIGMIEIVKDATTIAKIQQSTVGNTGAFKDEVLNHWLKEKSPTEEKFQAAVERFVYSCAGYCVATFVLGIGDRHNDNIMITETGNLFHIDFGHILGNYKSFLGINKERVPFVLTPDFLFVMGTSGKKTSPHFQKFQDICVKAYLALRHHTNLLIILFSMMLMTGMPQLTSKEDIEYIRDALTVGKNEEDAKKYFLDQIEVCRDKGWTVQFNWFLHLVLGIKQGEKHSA
Sequence of PI3-kinase p110-alpha/p85-alpha (P27986 whole entry, the tested form may be a part): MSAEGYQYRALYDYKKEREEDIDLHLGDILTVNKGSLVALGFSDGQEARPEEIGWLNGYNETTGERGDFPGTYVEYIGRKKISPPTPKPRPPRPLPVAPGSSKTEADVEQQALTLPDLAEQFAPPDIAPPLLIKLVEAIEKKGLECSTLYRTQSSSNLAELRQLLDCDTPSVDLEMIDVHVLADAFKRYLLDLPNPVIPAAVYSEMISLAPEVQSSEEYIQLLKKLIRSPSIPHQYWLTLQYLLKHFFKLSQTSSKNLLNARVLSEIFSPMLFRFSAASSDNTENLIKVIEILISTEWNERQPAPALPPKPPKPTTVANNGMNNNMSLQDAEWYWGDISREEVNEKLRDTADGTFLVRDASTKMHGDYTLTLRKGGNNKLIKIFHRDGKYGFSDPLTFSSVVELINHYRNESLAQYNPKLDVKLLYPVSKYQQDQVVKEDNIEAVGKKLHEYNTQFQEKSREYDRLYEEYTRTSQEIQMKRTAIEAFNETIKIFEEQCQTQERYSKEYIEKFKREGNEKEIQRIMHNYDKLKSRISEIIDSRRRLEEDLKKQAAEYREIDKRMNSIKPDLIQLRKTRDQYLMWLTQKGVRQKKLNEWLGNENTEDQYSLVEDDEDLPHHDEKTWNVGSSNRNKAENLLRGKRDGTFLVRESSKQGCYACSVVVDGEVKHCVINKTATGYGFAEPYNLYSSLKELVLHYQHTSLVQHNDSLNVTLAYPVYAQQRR
Sequence of PI3-kinase p110-alpha/p85-alpha (P42336 whole entry, the tested form may be a part): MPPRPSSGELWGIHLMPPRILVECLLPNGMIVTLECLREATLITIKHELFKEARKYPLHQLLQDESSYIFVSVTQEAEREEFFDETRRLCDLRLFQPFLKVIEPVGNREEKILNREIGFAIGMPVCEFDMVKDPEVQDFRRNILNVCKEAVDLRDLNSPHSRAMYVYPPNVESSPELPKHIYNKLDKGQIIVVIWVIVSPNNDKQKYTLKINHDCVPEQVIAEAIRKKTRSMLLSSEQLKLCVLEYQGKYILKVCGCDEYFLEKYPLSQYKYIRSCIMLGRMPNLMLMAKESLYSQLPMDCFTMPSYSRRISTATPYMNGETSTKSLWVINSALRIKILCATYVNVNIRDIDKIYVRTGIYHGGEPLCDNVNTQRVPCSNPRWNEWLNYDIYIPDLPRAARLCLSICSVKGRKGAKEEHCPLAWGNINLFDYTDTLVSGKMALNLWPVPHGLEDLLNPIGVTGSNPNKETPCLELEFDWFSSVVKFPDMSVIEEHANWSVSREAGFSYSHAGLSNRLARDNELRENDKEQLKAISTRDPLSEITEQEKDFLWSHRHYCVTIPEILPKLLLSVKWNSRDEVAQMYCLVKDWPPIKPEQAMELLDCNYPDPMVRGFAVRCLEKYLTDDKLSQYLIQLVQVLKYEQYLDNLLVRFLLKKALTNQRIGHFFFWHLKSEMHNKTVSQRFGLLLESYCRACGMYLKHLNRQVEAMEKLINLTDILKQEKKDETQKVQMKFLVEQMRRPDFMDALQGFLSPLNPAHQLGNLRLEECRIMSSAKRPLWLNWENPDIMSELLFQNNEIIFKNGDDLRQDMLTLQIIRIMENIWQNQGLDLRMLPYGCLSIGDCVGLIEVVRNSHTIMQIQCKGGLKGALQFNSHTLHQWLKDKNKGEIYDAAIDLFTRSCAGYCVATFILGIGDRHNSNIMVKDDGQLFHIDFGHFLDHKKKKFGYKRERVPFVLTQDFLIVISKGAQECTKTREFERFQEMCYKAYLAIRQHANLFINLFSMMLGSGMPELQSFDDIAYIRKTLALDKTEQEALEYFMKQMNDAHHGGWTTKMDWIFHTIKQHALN

Structure (SMILES): CS(=O)(=O)N1CCN(Cc2cn3cc(-c4cnc(N)nc4)nc(N4CCOCC4)c3n2)CC1
- solubility kinetic at 24 h [1]: 50 µM (≈ 23.7 µg/mL)
- bioavailability [2]: 88.6%
- inhibition at 10 µM (CYP2D6): < 25%
- Vd [3]: 0.8 L/kg
- AUC(0-inf) [4]: 12600 ng·h/mL
- remaining at 0.5 h, 0.5 µM [5]: 100%
- IC50 [6]: 4.88 µM
- inhibition at 10 µM (CYP2C9): < 25%
- inhibition at 10 µM (CYP2C19): < 25%
- inhibition at 10 µM (CYP1A2): < 25%
- clearance [7]: 9.33 mL/min/kg
- remaining at 0.5 h, 0.5 µM [8]: 100%
- AUC(0-inf) [9]: 14200 ng·h/mL
- inhibition at 10 µM (CYP3A4): < 25%
- CL (Mus musculus [10]): < 50%
- half-life [11]: 8.38 h
- Cmax [12]: 1130 ng/mL
- Tmax [13]: 1 h
- Papp at 5 h [14]: 0.26 ×10⁻⁶ cm/s
- half-life [15]: 1.36 h

Structure (SMILES): CS(=O)(=O)N1CCN(Cc2cc3c(N4CCOCC4)nc(-c4cnc(N)nc4)c(Cl)n3n2)CC1
- EC50 [16]: 0.0345 µM
- Ki [17]: 0.0167 µM
- half-life [18]: 3.22 h
- half-life [19]: 0.61 h
- Ki (PI3K p110 beta/p85 alpha): 0.0719 µM
- solubility kinetic at 24 h [1]: 100 µM (≈ 50.8 µg/mL)
- AUC(0-inf) [20]: 8100 ng·h/mL
- CL (Mus musculus [21]): < 50%
- Ki [22]: 0.0021 µM
- EC50 (U2OS): 0.01753 µg/mL (≈ 0.0345 µM)
- inhibition at 10 µM (CYP2D6): < 25%
- clearance [23]: 12.5 mL/min/kg
- remaining at 0.5 h, 0.5 µM [5]: 100%
- Time (Mus musculus [24]): > 12 h
- IC50 [6]: 5.41 µM
- inhibition at 10 µM (CYP2C9): < 25%
- inhibition at 10 µM (CYP2C19): < 25%
- Ki [25]: 0.0084 µM
- Tmax [26]: 0.5 h
- bioavailability [27]: 43.1%
- Cmax [28]: 1370 ng/mL
- inhibition at 10 µM (CYP1A2): < 25%
- Vd [29]: 1.24 L/kg
- remaining at 0.5 h, 0.5 µM [8]: 100%
- inhibition at 10 µM (CYP3A4): < 25%
- AUC(0-inf) [30]: 6980 ng·h/mL
- Papp at 5 h [14]: 1.51 ×10⁻⁶ cm/s
- IC50 [31]: > 30 µM
